According to ChEMBL document CHEMBL3232996, “Synthesis and biological evaluation of novel (123)I-labeled 4-(4-iodophenyl)butanoyl-L-prolyl-(2S)-pyrrolidines for imaging prolyl oligopeptidase in vivo” (Eur J Med Chem, 2014):

Columns and labels:
[1] = Plasma protein binding in iv dosed C57Bl/6JRccHsd mouse measured at 20 mins; assay type: ADME, organism-based; settings: read-out: PPB (converted)
Summary of the method: (§1)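 Male mice given 3.6 MBq tracer i.v. via lateral tail vein; blocking groups got POP inhibitor i.p. (50 µmol/kg, 10 mL/kg, 1% DMSO in 0.9% NaCl) 10 min before. Heparinized cardiac blood on ice, gamma-counted, spun 5 min at 2000 g; plasma counted, precipitated with 1.5 volumes acetonitrile, respun; cell-bound, protein-bound and free fractions expressed as % of blood activity; n = 3.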

[2] = Fraction unbound in iv dosed C57Bl/6JRccHsd mouse plasma measured at 40 mins; assay type: ADME, organism-based; summary of the method: as §1
Thyroid gland [3] = experiment: Biodistribution in C57Bl/6JRccHsd mouse thyroid at 2.86 +/- 1.26 MBq, iv measured at 5 mins by SPECT analysis; assay type: ADME, organism-based; settings: in vivo
Summary of the method: (§2)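 Organs excised at 5, 20, 40, 80 or 160 min and radioactivity gamma-counted as %ID/g (brain also as %ID). Blocking groups received KYP-2047 (50 µmol/kg, 10 mL/kg, 1% DMSO in 0.9% NaCl) i.p. 10 min before tracer. Mean ± SD, n = 2–4 per time point. Blocking compared by two-tailed Student's t test.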

Muscle tissue [4] = experiment: Biodistribution in C57Bl/6JRccHsd mouse muscle at 2.86 +/- 1.26 MBq, iv measured at 80 mins by SPECT analysis; assay type: ADME, organism-based; settings: in vivo; summary of the method: as §2
Blood [5] = experiment: Biodistribution in C57Bl/6JRccHsd mouse blood at 2.86 +/- 1.26 MBq, iv measured at 80 mins by SPECT analysis; assay type: ADME, organism-based; settings: in vivo; summary of the method: as §2
Spleen = experiment: Biodistribution in C57Bl/6JRccHsd mouse spleen at 2.86 +/- 1.26 MBq, iv measured at 80 mins post dose pretreated with 50 umol/kg, ip prolyl oligopeptidase inhibitor KYP-2047 10 mins before compound dosing by SPECT analysis; assay type: ADME, organism-based; settings: in vivo; summary of the method: as §2
[6] = Fraction unbound in iv dosed C57Bl/6JRccHsd mouse plasma measured at 160 mins post dose pretreated with 50 umol/kg, ip prolyl oligopeptidase inhibitor KYP-2047 10 mins before compound dosing by SPECT analysis; assay type: ADME, organism-based
Summary of the method: (§3)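 Mice got tracer i.v., some after i.p. KYP-2047 (50 µmol/kg) 10 min before. Cardiac blood was collected at 20, 40, 80 or 160 min and spun 5 min at 2000 g into cells and plasma. Plasma was precipitated with acetonitrile and pellet and supernatant were gamma-counted. Activity in cells, protein-bound and free plasma is given as % of total blood activity, n = 3.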

Muscle tissue [7] = experiment: Biodistribution in C57Bl/6JRccHsd mouse muscle at 2.86 +/- 1.26 MBq, iv measured at 80 mins post dose pretreated with 50 umol/kg, ip prolyl oligopeptidase inhibitor KYP-2047 10 mins before compound dosing by SPECT analysis; assay type: ADME, organism-based; settings: in vivo; summary of the method: as §2
Thyroid gland [8] = experiment: Biodistribution in C57Bl/6JRccHsd mouse thyroid at 2.86 +/- 1.26 MBq, iv measured at 160 mins by SPECT analysis; assay type: ADME, organism-based; settings: in vivo; summary of the method: as §2
Mus musculus [9] = experiment: Biodistribution in C57Bl/6JRccHsd mouse tongue at 2.86 +/- 1.26 MBq, iv measured at 80 mins by SPECT analysis; assay type: ADME, organism-based; settings: in vivo; summary of the method: as §2
[10] = Octanol-phosphate buffer partition coefficient, log P of the compound by shake-flask method; assay type: physicochemical
Summary of the method: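 Tracer (700 kBq, in 1% DMSO/0.9% NaCl) shaken 3 min between n-octanol and 0.02 M phosphate buffer pH 7.4; octanol phase split into four tubes, re-extracted with equal buffer 10 min, centrifuged 5 min at 1000 g; log of octanol/buffer cpm per mL ratio, mean ± SD of four replicates.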

Brain [11] = experiment: Biodistribution in C57Bl/6JRccHsd mouse brain at 2.86 +/- 1.26 MBq, iv measured at 80 mins by SPECT analysis; assay type: ADME, organism-based; settings: in vivo; summary of the method: as §2
Brain [12] = experiment: Biodistribution in C57Bl/6JRccHsd mouse brain at 2.86 +/- 1.26 MBq, iv measured at 40 mins by SPECT analysis; assay type: ADME, organism-based; settings: in vivo; summary of the method: as §2
[13] = Biodistribution in left brain hemisphere of iv dosed C57BL/6JRccHsd mouse LPS-induced acute neuroinflammation model dosed 24 hrs after LPS challenge and measured at 80 mins post dose; assay type: ADME, organism-based; settings: read-out: Drug uptake
Summary of the method: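 Male mice under isoflurane got a stereotaxic LPS injection (E. coli 055:B5) into the left striatum, with buprenorphine 0.1 mg/kg s.c. for post-operative pain. The right hemisphere served as intact control. Tracer was given i.v. 24 h later. Left and right hemisphere and whole-brain radioactivity were measured 80 min post injection as %ID/g or %ID, n = 3.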

Mus musculus [14] = experiment: Biodistribution in C57Bl/6JRccHsd mouse tongue at 2.86 +/- 1.26 MBq, iv measured at 80 mins post dose pretreated with 50 umol/kg, ip prolyl oligopeptidase inhibitor KYP-2047 10 mins before compound dosing by SPECT analysis; assay type: ADME, organism-based; settings: in vivo; summary of the method: as §2
Blood [15] = experiment: Biodistribution in C57Bl/6JRccHsd mouse blood at 2.86 +/- 1.26 MBq, iv measured at 160 mins by SPECT analysis; assay type: ADME, organism-based; settings: in vivo; summary of the method: as §2
[16] = Biodistribution in C57Bl/6JRccHsd mouse urine at 2.86 +/- 1.26 MBq, iv measured at 80 mins post dose pretreated with 50 umol/kg, ip prolyl oligopeptidase inhibitor KYP-2047 10 mins before compound dosing by SPECT analysis; assay type: ADME, organism-based; settings: in vivo; summary of the method: as §2
[17] = Fraction unbound in iv dosed C57Bl/6JRccHsd mouse plasma measured at 160 mins; assay type: ADME, organism-based; summary of the method: as §3
Mus musculus [18] = experiment: Drug metabolism in C57Bl/6JRccHsd mouse plasma assessed as retention time of radioactive metabolite at 3.6 MBq, iv measured at 20 mins by HPLC analysis; assay type: ADME, organism-based
Summary of the method: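 Male mice received 3.6 MBq tracer via tail vein. Cardiac blood was taken on heparin and centrifuged. Plasma was deproteinized with acetonitrile (1.5× plasma volume) and the supernatant run on reverse-phase C18 gradient HPLC. Fractions of 0.65 min were gamma-counted. Metabolite retention time was read from the 20 min sample.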

Blood [19] = experiment: Biodistribution in C57Bl/6JRccHsd mouse blood at 2.86 +/- 1.26 MBq, iv measured at 40 mins post dose pretreated with 50 umol/kg, ip prolyl oligopeptidase inhibitor KYP-2047 10 mins before compound dosing by SPECT analysis; assay type: ADME, organism-based; settings: in vivo; summary of the method: as §2
Kidney = experiment: Biodistribution in C57Bl/6JRccHsd mouse kidney at 2.86 +/- 1.26 MBq, iv measured at 80 mins by SPECT analysis; assay type: ADME, organism-based; settings: in vivo; summary of the method: as §2
Mus musculus [20] = experiment: Biodistribution in C57Bl/6JRccHsd mouse salivary gland at 2.86 +/- 1.26 MBq, iv measured at 80 mins by SPECT analysis; assay type: ADME, organism-based; settings: in vivo; summary of the method: as §2
Lung = experiment: Biodistribution in C57Bl/6JRccHsd mouse lung at 2.86 +/- 1.26 MBq, iv measured at 80 mins post dose pretreated with 50 umol/kg, ip prolyl oligopeptidase inhibitor KYP-2047 10 mins before compound dosing by SPECT analysis; assay type: ADME, organism-based; settings: in vivo; summary of the method: as §2
Brain [21] = experiment: Biodistribution in C57Bl/6JRccHsd mouse brain at 2.86 +/- 1.26 MBq, iv measured at 80 mins post dose pretreated with 50 umol/kg, ip prolyl oligopeptidase inhibitor KYP-2047 10 mins before compound dosing by SPECT analysis; assay type: ADME, organism-based; settings: in vivo; summary of the method: as §2

## N#C[C@@H]1CCCN1C(=O)[C@@H]1CCCN1C(=O)CCCc1ccc([123I])cc1
[1]
  fraction unbound at 20 min: 0.98
[2]
  fraction unbound at 40 min: 0.08
Thyroid gland [3]
  Drug uptake: 52 % ID/g
Muscle tissue [4]
  Drug uptake: 2.15 % ID/g
Blood [5]
  Drug uptake: 2.1 % ID/g
Spleen
  Drug uptake: 0.92 % ID/g
[6]
  fraction unbound at 160 min: 0.58
Muscle tissue [7]
  Drug uptake: 0.59 % ID/g
Thyroid gland [8]
  Drug uptake: 9.4 % ID/g
Mus musculus [9]
  Drug uptake: 4.43 % ID/g
[10]
  logP: 2.37
Brain [11]
  Drug uptake: 0.62 % ID/g
Brain [12]
  Drug uptake: 0.76 %ID
[13]
  tissue uptake at 80 min: 1.34 %ID/g
Mus musculus [14]
  Drug uptake: 1.44 % ID/g
Blood [15]
  Drug uptake: 2.1 % ID/g
[16]
  Drug uptake: 45.24 % ID/g
[17]
  fraction unbound at 160 min: 0.26
Mus musculus [18]
  Retention_time: 4 min
Blood [19]
  Drug uptake: 4 % ID/g
Kidney
  Drug uptake: 10.02 % ID/g
Mus musculus [20]
  Drug uptake: 7.77 % ID/g
Lung
  Drug uptake: 1.54 % ID/g
Brain [21]
  Drug uptake: 0.08 % ID/g
